{"source": "paper PMC12363949", "about": "(bioRxiv, 2025)", "key": {"Pf20S β2": {"target": "Pf20S β2 (Plasmodium falciparum, UniProt Q8I261+Q8I6T3)", "sequence (Q8I6T3 42-270)": "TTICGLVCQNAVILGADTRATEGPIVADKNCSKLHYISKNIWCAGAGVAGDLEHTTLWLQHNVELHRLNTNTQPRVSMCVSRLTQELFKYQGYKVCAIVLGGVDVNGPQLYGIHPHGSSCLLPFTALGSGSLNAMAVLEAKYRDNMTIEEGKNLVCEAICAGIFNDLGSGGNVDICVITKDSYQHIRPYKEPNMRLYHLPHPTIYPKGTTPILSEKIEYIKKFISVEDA", "sequence (Q8I261 1-218)": "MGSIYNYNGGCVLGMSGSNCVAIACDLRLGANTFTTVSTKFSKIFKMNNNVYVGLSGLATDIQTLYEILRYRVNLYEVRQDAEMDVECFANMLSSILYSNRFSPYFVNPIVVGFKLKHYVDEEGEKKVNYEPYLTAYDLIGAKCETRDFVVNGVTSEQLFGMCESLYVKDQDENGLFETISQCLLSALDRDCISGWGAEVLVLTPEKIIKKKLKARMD", "sequence (Q06323 whole entry partner)": "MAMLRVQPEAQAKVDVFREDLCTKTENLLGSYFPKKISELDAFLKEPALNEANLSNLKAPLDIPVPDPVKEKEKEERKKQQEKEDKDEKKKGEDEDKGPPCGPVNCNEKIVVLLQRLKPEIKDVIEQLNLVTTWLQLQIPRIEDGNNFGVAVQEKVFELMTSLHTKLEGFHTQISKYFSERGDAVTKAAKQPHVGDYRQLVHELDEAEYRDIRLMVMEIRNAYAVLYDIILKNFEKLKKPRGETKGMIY", "test": "Pf20S β2 subunit activity/inhibition assay, fluorogenic substrate Z-VLR-amc", "assay_type": "biochemical"}, "Pf20S β5": {"target": "Pf20S β5 (Plasmodium falciparum, UniProt A0A5K1K7U1+Q8IJT1)", "sequence (Q8IJT1 61-271)": "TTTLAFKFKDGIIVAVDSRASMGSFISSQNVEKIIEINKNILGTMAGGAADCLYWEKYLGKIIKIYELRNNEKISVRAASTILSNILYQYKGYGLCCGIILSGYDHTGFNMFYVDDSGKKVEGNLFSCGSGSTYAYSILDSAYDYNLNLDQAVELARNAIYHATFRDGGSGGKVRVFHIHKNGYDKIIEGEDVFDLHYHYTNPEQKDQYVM", "sequence (A0A5K1K7U1 29-240)": "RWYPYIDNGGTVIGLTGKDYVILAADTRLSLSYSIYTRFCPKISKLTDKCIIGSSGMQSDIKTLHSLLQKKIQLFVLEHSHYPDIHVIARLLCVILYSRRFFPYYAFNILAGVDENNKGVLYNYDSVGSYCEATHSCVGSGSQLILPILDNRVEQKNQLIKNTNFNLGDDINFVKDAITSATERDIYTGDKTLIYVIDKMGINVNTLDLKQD", "sequence (Q06323 whole entry partner)": "as the sequence (Q06323 whole entry partner) above", "test": "Pf20S β5 subunit activity/inhibition assay, fluorogenic substrate Ac-FNKL-amc", "assay_type": "biochemical", "settings": "200 nM PA28α"}, "Pf20S β1": {"target": "Pf20S β1 (Plasmodium falciparum, UniProt Q8I0U7+Q8I6T3)", "sequence (Q8I0U7 31-282)": "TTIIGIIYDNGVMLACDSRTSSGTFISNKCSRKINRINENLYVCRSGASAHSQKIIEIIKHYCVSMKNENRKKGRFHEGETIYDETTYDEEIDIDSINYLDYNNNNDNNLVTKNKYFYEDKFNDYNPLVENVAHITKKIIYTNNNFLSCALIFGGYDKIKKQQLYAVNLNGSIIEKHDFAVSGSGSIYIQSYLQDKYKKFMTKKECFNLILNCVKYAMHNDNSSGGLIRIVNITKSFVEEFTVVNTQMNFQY", "sequence (Q8I6T3 42-270)": "as the sequence (Q8I6T3 42-270) above", "sequence (Q06323 whole entry partner)": "as the sequence (Q06323 whole entry partner) above", "test": "Pf20S β1 subunit activity/inhibition assay, fluorogenic substrate Ac-nPnD-amc", "assay_type": "biochemical"}, "c20S β2": {"target": "c20S β2 (Homo sapiens, UniProt P49720+Q99436)", "test": "Human c20S β2 inhibition assay, fluorogenic substrate Z-VLR-amc", "assay_type": "biochemical"}, "Pf20S β2 subunit": {"tested_on": "Pf20S β2 subunit", "test": "Gel-based competition with activity-based probe Me4BodipyFL-Ahx3Leu3VS, β2 band", "assay_type": "biochemical, Plasmodium falciparum", "settings": "preincubation of recombinant Pf20S with inhibitor before probe; denaturing gel", "outline": "(§1)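 Baculovirus-expressed Pf20S from Sf9 cells, purified by Streptactin affinity and size exclusion, preincubated with test compound. Then 2 μM Me4BodipyFL-Ahx3Leu3VS added, 16 h at room temperature. Samples heated 5 min at 99°C in LDS buffer with 250 μM DTT, run on 12% Bis-Tris gel in MOPS SDS buffer at 120 V. Imaged at 470 nm excitation / 530 nm emission; bands quantified densitometrically.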"}, "Pf20S β5 subunit": {"tested_on": "Pf20S β5 subunit", "test": "Gel-based competition with activity-based probe Me4BodipyFL-Ahx3Leu3VS, β5 band", "assay_type": "biochemical, Plasmodium falciparum", "settings": "preincubation of recombinant Pf20S with inhibitor before probe; denaturing gel", "outline": "as §1"}, "[1]": {"target": "incorrectly assembled half-Pf20S (immature half proteasome with Ump1) (Plasmodium falciparum) (UniProt Q8I6T3)", "test": "cryo-EM structure"}}, "data": [{"compound": "PA28α: human proteasome activator subunit 1 alpha, produced recombinantly in E. coli", "values": [{"measurement": "increase of Pf20S β2 subunit activity", "setting": "Pf20S β2; 200 nM PA28α, Z-VLR-amc", "result": 2, "unit": "fold"}, {"measurement": "increase of Pf20S β5 subunit activity", "setting": "Pf20S β5", "result": 8, "unit": "fold"}, {"measurement": "increase of Pf20S β1 subunit activity", "setting": "Pf20S β1; 200 nM PA28α, Ac-nPnD-amc", "result": 4, "unit": "fold"}]}, {"compound": "C[C@@]12OC(=O)[C@]1([C@@H](O)[C@@H]1C=CCCC1)NC(=O)[C@@H]2CCCl", "note": "[Marizomib]", "values": [{"measurement": "IC50", "setting": "c20S β2", "result": "~300", "unit": "nM"}, {"measurement": "effect on probe labeling of β2 (upper, 25 kDa) band", "setting": "Pf20S β2 subunit", "result": "eliminated the labeling of both bands"}, {"measurement": "effect on probe labeling of β5 (lower, 23 kDa) band", "setting": "Pf20S β5 subunit", "result": "eliminated the labeling of both bands"}, {"measurement": "inhibition of Pf20S-mediated cleavage of Ac-nPnD-amc (β1 activity)", "setting": "Pf20S β1; time-course, Fig. 3b", "result": "inhibited"}]}, {"compound": "incorrectly assembled half-Pf20S (immature half proteasome with Ump1) (from UniProt Q8I6T3 1-270; Q8IJT1 1-271; Q7K6A9 1-265) (complex)", "values": [{"measurement": "stoichiometry N", "setting": "[1]", "result": 2}]}, {"compound": "Ac-Phe-Arg-Ser-Arg-epoxyketone [FRSR-ek]", "values": [{"measurement": "inhibition of Pf20S activity with Z-VLR-amc (β2 substrate)", "setting": "Pf20S β2; Fig. S4", "result": "effectively inhibited"}]}]}
